This note sets out measurements from PubChem BioAssay.

Calls of active or inactive are those of the source.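 The calls were made as follows, unless noted: active = viability loss from added drug above about 55%, and viability with drug at most 40%, in both replicates (limit read from the data, passing the limit was not always enough); inconclusive = both conditions met in only one replicate; inactive = neither replicate meets both conditions.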

Assay [1] can be described thus: Her2 expression decrease, cell viability multiplex – SKBR3 breast tumor cells, AlphaScreen, ATP viability, primary screen (AID 461;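 active = Her2 level under about 52% in both replicate screens, with viability over 70% of control, limit read from the data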;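 as to Her2 level: lower value means less Her2 protein in the cells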;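 as to viability: percent of carrier control wells set as 100% viability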). The conditions noted are these: SKBR3 Her2 protein level, 18-24 h, measured here: SKBR3 viability, ATP luminescence, at 10 µM.
The target of assay [2] is Receptor tyrosine-protein kinase erbB-2 (Homo sapiens) (UniProt P04626). Described as above. To be noted: 18-24 h, at 10 µM, stronger effect = lower value.
Assay [3] is described as follows: reduced viability of SK-BR-3 breast cancer cells – cell-based, 24 h, human, pilot screen (AID 572;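 active = viability at or below 10% of carrier control in both of two separate runs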;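 also: compound exposure lasted between 18 and 24 h rather than exactly 24 h; 100% = carrier-treated control wells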). The conditions noted are these: SK-BR-3 viability, CellTiter-Glo luminescence, at 10 µM, stronger effect = lower value.
The nature of assay [4]: HUVEC growth inhibition – cell-based, human, primary screen (AID 575;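 active = viability at or below 30% in both replicate assays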;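 also: 100% = median of untreated cell wells with 0.1% DMSO on each plate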). To be noted: HUVEC proliferation, CellTiter-Glo luminescence, 72 h; at 10 µM; stronger effect = lower value. Put shortly:
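Material: primary human umbilical vein endothelial cells / Schedule: 72 h exposure, 37 °C, 5% CO2, 30 min RT equilibration / Signal: ATP-based CellTiter-Glo luminescent read / Read-out basis: percent of median DMSO-control luminescence / Control set: 32 DMSO-only cell-control wells (high), 32 MePR drug-control wells (low) per plate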

The nature of assay [5]: H69AR cell proliferation blockers – human, duplicate replicates, primary screen (AID 580;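 active = viability at or under a set limit in both replicates, limit being median viability minus 3 SD, cut at about 48% in these data, passing the limit was not always enough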;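 also: 100% = mean luminescence of untreated wells and 0% = no signal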). To be noted: H69AR lung tumor cells viability, ATP luminescence, 72 h; at 10 µM; stronger effect = lower value.
Assay [6] is described as follows: MRP1 drug-resistance reversers in H69AR cells – cell-based, doxorubicin co-treatment, pilot screen (AID 601). The conditions noted are these: CellTiter-Glo, 72 h, at 10 µM; for differential viability (reversal): stronger effect = higher value.
The nature of assay [7]: yeast transport mutant growth inhibition pilot in 384-well plates, post-Golgi transport modulator project (AID 636; in the data active = inhibition above about 31%). The conditions noted are these: absorbance 615 nm, about 18 h, stronger effect = higher value.
A short description of assay [8]: growth suppression of yeast trafficking mutant, preliminary HTS, modulators of trafficking downstream of Golgi apparatus project, 1536-format plate, OD 615 nm (AID 637; in the data active = inhibition above about 30%). The conditions noted are these: yeast transport mutant growth, absorbance 615 nm, 18 h; stronger effect = higher value.
[9] abbreviates: H69AR cells + 2 uM doxorubicin, measured here: viability with 2 uM doxorubicin, stronger effect = lower value.
[10] abbreviates: H69AR cells, compound alone cytotoxicity.

Receptor tyrosine-protein kinase erbB-2 (Homo sapiens), sequence (P04626 whole entry, looked up): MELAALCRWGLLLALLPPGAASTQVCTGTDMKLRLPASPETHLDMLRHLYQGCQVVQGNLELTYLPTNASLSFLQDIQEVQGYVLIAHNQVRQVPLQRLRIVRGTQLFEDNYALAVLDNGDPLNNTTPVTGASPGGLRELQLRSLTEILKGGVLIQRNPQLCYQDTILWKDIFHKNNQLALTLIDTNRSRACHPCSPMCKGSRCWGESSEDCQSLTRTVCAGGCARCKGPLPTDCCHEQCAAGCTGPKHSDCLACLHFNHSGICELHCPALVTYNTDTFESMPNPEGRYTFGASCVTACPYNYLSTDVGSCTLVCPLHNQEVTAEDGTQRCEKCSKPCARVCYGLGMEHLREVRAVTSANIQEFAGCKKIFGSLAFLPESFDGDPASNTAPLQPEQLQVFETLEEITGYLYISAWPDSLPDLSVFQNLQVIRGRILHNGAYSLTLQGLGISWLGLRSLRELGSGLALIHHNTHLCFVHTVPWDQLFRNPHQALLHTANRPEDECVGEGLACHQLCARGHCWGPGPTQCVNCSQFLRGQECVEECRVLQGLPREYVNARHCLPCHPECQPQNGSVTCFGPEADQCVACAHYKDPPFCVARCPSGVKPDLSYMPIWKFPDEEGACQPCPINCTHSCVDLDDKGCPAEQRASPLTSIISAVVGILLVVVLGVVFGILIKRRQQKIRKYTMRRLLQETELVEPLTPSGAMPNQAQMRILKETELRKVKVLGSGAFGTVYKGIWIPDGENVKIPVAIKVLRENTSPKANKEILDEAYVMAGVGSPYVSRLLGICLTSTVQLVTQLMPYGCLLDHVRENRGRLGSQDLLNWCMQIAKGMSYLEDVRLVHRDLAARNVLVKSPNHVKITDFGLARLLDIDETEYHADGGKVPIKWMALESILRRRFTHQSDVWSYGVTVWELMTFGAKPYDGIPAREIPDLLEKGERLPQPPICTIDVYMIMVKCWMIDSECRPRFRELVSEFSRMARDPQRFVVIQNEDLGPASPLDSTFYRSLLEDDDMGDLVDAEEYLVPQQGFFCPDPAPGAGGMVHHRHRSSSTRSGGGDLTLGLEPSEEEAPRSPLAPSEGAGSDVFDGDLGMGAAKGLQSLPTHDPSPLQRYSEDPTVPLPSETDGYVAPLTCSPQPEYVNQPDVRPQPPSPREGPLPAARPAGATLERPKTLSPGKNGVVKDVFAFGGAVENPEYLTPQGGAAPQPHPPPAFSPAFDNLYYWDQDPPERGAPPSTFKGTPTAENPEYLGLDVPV

As to `CCCCNC(=O)c1c(C)cc(=O)oc1C`, the viability in assay [1] is 102%; in assay [3] it was 102% (inactive); in assay [4] it was 98.6% (inactive); in assay [5], 107% (inactive); in assay [6] (setting [9]) it was 92%; in assay [6] (setting [10]), 107%. Further, the Her2 level in assay [2] is 90.5% (inactive). Also, in assay [6] (H69AR cells + 2 uM doxorubicin), the differential viability (reversal) is 14.8% (inactive). Further, the figures for the inhibition in assay [7] and in assay [8] were -4.53% (inactive) and -1.45% (inactive), respectively.
As for `CCOC(=O)c1cn(CC)c2cc(N3CCOCC3)c(F)cc2c1=O`, the viability was 104% in assay [1]; 104% (inactive) in assay [3]; 94.6% (inactive) in assay [4]; 90.8% (inactive) in assay [5]; 101% in assay [6] (setting [9]); 90.8% in assay [6] (setting [10]). Besides, the Her2 level in assay [2] is 106% (inactive). For the same compound, the differential viability (reversal) in assay [6] (H69AR cells + 2 uM doxorubicin) was -10.3% (inactive). Also, the inhibition in assay [7] was 2.16% (inactive); in assay [8] it was -0.63% (inactive).
Regarding `CN(C)C(=O)Cn1c(SCC(=O)NC2CCCCC2)nc2ccccc21`, the viability is 72% in assay [1]; 72% (inactive) in assay [3]; 101% (inactive) in assay [4]; 102% (inactive) in assay [5]; 87.5% in assay [6] (setting [9]); 102% in assay [6] (setting [10]). Further, in assay [2], the Her2 level was 76% (inactive). Besides, in assay [6] (H69AR cells + 2 uM doxorubicin), the differential viability (reversal) was 14.8% (inactive). Further, the inhibition in assay [7] was -6.08% (inactive); in assay [8], 0.16% (inactive).
As for `CCc1nnc(NC(=O)c2ccc(COc3ccccc3)o2)s1`, the viability in assay [1] was 97%; in assay [3], 97% (inactive); in assay [4], 77.9% (inactive); in assay [5], 111% (inactive); in assay [6] (setting [9]), 109%; in assay [6] (setting [10]) it was 111%. Also, the Her2 level in assay [2] was 104% (inactive). For the same compound, in assay [6] (H69AR cells + 2 uM doxorubicin), the differential viability (reversal) was 2.33% (inactive). Besides, the inhibition in assay [7] is -3.97% (inactive); in assay [8], -4.6% (inactive).
`O=C(Cn1nc(C(F)(F)F)c2c1CCCC2)NCCN1CCOCC1`: the viability is 110% in assay [1]; 110% (inactive) in assay [3]; 108% (inactive) in assay [4]; 91.5% (inactive) in assay [5]; 87.5% in assay [6] (setting [9]); 91.5% in assay [6] (setting [10]). In addition, the Her2 level in assay [2] was 89% (inactive). For the same compound, the differential viability (reversal) in assay [6] (H69AR cells + 2 uM doxorubicin) was 4.05% (inactive). For the same compound, the inhibition in assay [7] was -1.18% (inactive); in assay [8] it was 3.93% (inactive).
For the compound `O=S(=O)(c1ccc(Br)s1)N1CCCCC1`, the viability in assay [1] was 96.5%; in assay [3], 96.5% (inactive); in assay [4], 89.5% (inactive); in assay [5], 94% (inactive); in assay [6] (setting [9]), 91.1%; in assay [6] (setting [10]) it was 94%. Also, the Her2 level in assay [2] is 97.5% (inactive). Besides, in assay [6] (H69AR cells + 2 uM doxorubicin), the differential viability (reversal) is 2.88% (inactive). For the same compound, the inhibition was -1.32% (inactive) in assay [7] and -2.13% (inactive) in assay [8].
With `Cc1cc(=O)n(C)c(=O)n1CCCCCN1CCCC1`, the viability is 96.5% in assay [1]; 96.5% (inactive) in assay [3]; 100% (inactive) in assay [4]; 99.8% (inactive) in assay [5]; 85.2% in assay [6] (setting [9]); 99.8% in assay [6] (setting [10]). The Her2 level in assay [2] is 80% (inactive). In addition, the differential viability (reversal) in assay [6] (H69AR cells + 2 uM doxorubicin) is 14.7% (inactive). Besides, the inhibition in assay [7] was -1.2% (inactive); in assay [8], 0.48% (inactive).
With `CC(=O)N1CCC2(CC1)CC(=O)c1cc(OCC(=O)NCc3ccco3)ccc1O2`, the viability was 106% in assay [1]; 106% (inactive) in assay [3]; 106% (inactive) in assay [4]; 83.5% (inactive) in assay [5]; 87.9% in assay [6] (setting [9]); 83.5% in assay [6] (setting [10]). Moreover, in assay [2], the Her2 level is 112% (inactive). Further, in assay [6] (H69AR cells + 2 uM doxorubicin), the differential viability (reversal) is -4.33% (inactive). In addition, the inhibition in assay [7] is 0.92% (inactive); in assay [8], -3.17% (inactive).
As to `COC(=O)c1ccccc1NC(=O)CSc1nnc(-c2ccncc2)o1`, the viability was 98% in assay [1]; 98% (inactive) in assay [3]; 103% (inactive) in assay [4]; 101% (inactive) in assay [5]; 92.4% in assay [6] (setting [9]); 101% in assay [6] (setting [10]). For the same compound, the Her2 level in assay [2] was 81.5% (inactive). For the same compound, in assay [6] (H69AR cells + 2 uM doxorubicin), the differential viability (reversal) was 8.3% (inactive). The inhibition is -4.67% (inactive) in assay [7] and 0.95% (inactive) in assay [8].
Turning to `CC(NS(=O)(=O)c1ccccc1)C(c1cccs1)N1CCN(C)CC1` (stereo not given), the viability was 93.5% in assay [1]; 93.5% (inactive) in assay [3]; 81.1% (inactive) in assay [4]; 94.5% (inactive) in assay [5]; 79.4% in assay [6] (setting [9]); 94.5% in assay [6] (setting [10]). Further, the Her2 level in assay [2] is 79.5% (inactive). For the same compound, the differential viability (reversal) in assay [6] (H69AR cells + 2 uM doxorubicin) was 15% (inactive). The results for the inhibition in assay [7] and in assay [8] were -5% (inactive) and -6.83% (inactive), respectively.
On to `Cc1nnc(SCC(=O)N2c3ccccc3CC2C)s1` (stereo not given), for which the viability in assay [1] is 105%; in assay [3] it was 105% (inactive); in assay [4] it was 99.3% (inactive); in assay [5], 92% (inactive); in assay [6] (setting [9]), 92.7%; in assay [6] (setting [10]), 92%. Moreover, the Her2 level in assay [2] was 106% (inactive). Moreover, the differential viability (reversal) in assay [6] (H69AR cells + 2 uM doxorubicin) was -0.71% (inactive). Also, the inhibition in assay [7] was -1.73% (inactive); in assay [8], 0.81% (inactive).
For `N#Cc1c(-c2ccccc2)nc(SCc2nc(N)nc(N3CCCCC3)n2)[nH]c1=O`, the viability in assay [1] was 90.5%; in assay [3], 90.5% (inactive); in assay [4] it was 81.5% (inactive); in assay [5], 99.9% (inactive); in assay [6] (setting [9]) it was 102%; in assay [6] (setting [10]), 99.9%. The Her2 level in assay [2] was 86.5% (inactive). Moreover, the differential viability (reversal) in assay [6] (H69AR cells + 2 uM doxorubicin) was -2.35% (inactive). Moreover, the inhibition in assay [7] was -6% (inactive); in assay [8], 5.08% (inactive).
As to `C=CCN(C(=O)CNS(=O)(=O)c1ccccc1)C(C(=O)NCCOC)c1ccncc1` (stereo not given), the viability is 100% in assay [1]; 100% (inactive) in assay [3]; 97.6% (inactive) in assay [4]; 102% (inactive) in assay [5]; 96.3% in assay [6] (setting [9]); 102% in assay [6] (setting [10]). For the same compound, the Her2 level in assay [2] is 103% (inactive). Moreover, the differential viability (reversal) in assay [6] (H69AR cells + 2 uM doxorubicin) is 5.81% (inactive). Further, the inhibition was -4.27% (inactive) in assay [7] and -9.84% (inactive) in assay [8].
Turning to `CC(=O)NC(Cc1ccccc1)C(=O)NC1CCN(C(=O)c2cnccn2)CC1` (stereo not given), the viability in assay [1] is 122%; in assay [3], 122% (inactive); in assay [4], 104% (inactive); in assay [5] it was 96.2% (inactive); in assay [6] (setting [9]) it was 95%; in assay [6] (setting [10]), 96.2%. The Her2 level in assay [2] was 88% (inactive). In addition, in assay [6] (H69AR cells + 2 uM doxorubicin), the differential viability (reversal) was 1.21% (inactive). Further, the inhibition is -4.86% (inactive) in assay [7] and 8.52% (inactive) in assay [8].
Turning to `Cc1cccc(N(CC(N)=O)S(C)(=O)=O)c1C`, the viability was 102% in assay [1]; 102% (inactive) in assay [3]; 107% (inactive) in assay [4]; 92% (inactive) in assay [5]; 87.2% in assay [6] (setting [9]); 92% in assay [6] (setting [10]). In addition, the Her2 level in assay [2] was 100% (inactive). Also, in assay [6] (H69AR cells + 2 uM doxorubicin), the differential viability (reversal) was 4.79% (inactive). In addition, the values for the inhibition in assay [7] and in assay [8] were -2.76% (inactive) and 0.82% (inactive), respectively.
For `O=C(Cn1cnc2ccccc2c1=O)NCCC(=O)N1CCN(Cc2ccccc2)CC1`, the viability in assay [1] is 89%; in assay [3], 89% (inactive); in assay [4], 98.6% (inactive); in assay [5], 89.8% (inactive); in assay [6] (setting [9]), 85.2%; in assay [6] (setting [10]) it was 89.8%. Besides, in assay [2], the Her2 level is 90% (inactive). The differential viability (reversal) in assay [6] (H69AR cells + 2 uM doxorubicin) was 4.66% (inactive). The results for the inhibition in assay [7] and in assay [8] were 0.52% (inactive) and 0.98% (inactive), respectively.
